One test concerns BALB/3T3. Description: Antiproliferative activity mouse BALB/3T3 cells. Type of test: cell-based. In short, it runs like this:
(§1)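 IC50 is the concentration giving 50% growth inhibition, reported as mean with SD. HL-60/vinc and LoVo/DX are drug-resistant (MDR) sublines of HL-60 and LoVo. BALB/3T3 is a normal murine embryonic fibroblast line.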

The test system of test [1] is Staphylococcus aureus. As to the kind of experiment: Antibacterial activity against Staphylococcus aureus ATCC 25923. The format is functional.
Test [2] relates to Staphylococcus epidermidis. As to the kind of experiment: Antibacterial activity against methicillin-resistant Staphylococcus epidermidis 468/11. The format is functional. In short, it runs like this:
(§2)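 In vitro antibacterial test on Staphylococcus strains, including MRSE clinical isolates. Read-outs were growth inhibition zone (mm) and MIC (µg/ml). Ciprofloxacin was the reference antibiotic.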

For test [3], the system named is Staphylococcus epidermidis. Description: Antibacterial activity against Staphylococcus epidermidis ATCC 35984. The format is functional. In short, it runs like this:
as §2

Test [4] has as its system Staphylococcus epidermidis. Description: Antibacterial activity against methicillin-resistant Staphylococcus epidermidis 466/11. Type of test: functional. In short, it runs like this:
as §2

For test [5], the system named is HL-60. Description: Resistance index, ratio of IC50 for human HL60/Vinc cells to IC50 for human HL60 cells. Type of test: functional. In short, it runs like this:
(§3)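 Index of resistance is the IC50 in the resistant subline (HL-60/vinc or LoVo/DX) divided by the IC50 in its parental line (HL-60 or LoVo). Each IC50 is the concentration giving 50% growth inhibition. Bands are 0–2 sensitive, 2–10 moderate, above 10 strongly resistant.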

Test [6] deals with LoVo. As to the kind of experiment: Selectivity index, ratio of IC50 for mouse BALB/3T3 cells to IC50 for human LoVo cells. Type of test: functional. An outline of the steps:
(§4)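 Selectivity index is the IC50 in normal murine embryonic fibroblasts (BALB/3T3) divided by the IC50 in the respective cancer line (HL-60, HL-60/vinc, LoVo or LoVo/DX). Each IC50 is the concentration giving 50% growth inhibition. SI >1.0 is taken as favourable.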

Test [7] deals with Staphylococcus epidermidis. Description: Antibacterial activity against methicillin-resistant Staphylococcus epidermidis 460/11. Type of test: functional. An outline of the steps:
as §2

Test [8] has as its system Staphylococcus epidermidis. Description: Antibacterial activity against methicillin-resistant Staphylococcus epidermidis 488/11. The format is functional. An outline of the steps: as §2
The subject of test [9] is Staphylococcus epidermidis. Description: Antibacterial activity against Staphylococcus epidermidis ATCC 12228. Type of test: functional. In short, it runs like this:
as §2

Test [10] can be described thus: Selectivity index, ratio of IC50 for mouse BALB/3T3 cells to IC50 for human LoVo/DX cells. The format is functional. An outline of the steps: as §4
In test [11] the test system is LoVo. Description: Antiproliferative activity against human LoVo cells. The format is functional, cell-based. In short, it runs like this:
as §1

Test [12] deals with Staphylococcus epidermidis. As to the kind of experiment: Antibacterial activity against methicillin-resistant Staphylococcus epidermidis 459/11. The format is functional. In short, it runs like this:
as §2

The subject of test [13] is Staphylococcus epidermidis. Description: Antibacterial activity against methicillin-resistant Staphylococcus epidermidis 489/11. The format is functional. An outline of the steps: as §2
The subject of test [14] is Staphylococcus epidermidis. Description: Antibacterial activity against methicillin-resistant Staphylococcus epidermidis 470/11. The format is functional. An outline of the steps: as §2
The nature of test [15]: Selectivity index, ratio of IC50 for mouse BALB/3T3 cells to IC50 for human HL60/Vinc cells. The format is functional. An outline of the steps: as §4
For test [16], the system named is HL-60. Description: Selectivity index, ratio of IC50 for mouse BALB/3T3 cells to IC50 for human HL60 cells. The format is functional. An outline of the steps: as §4
The subject of test [17] is Staphylococcus epidermidis. As to the kind of experiment: Antibacterial activity against methicillin-resistant Staphylococcus epidermidis 467/11. Type of test: functional. In short, it runs like this: as §2
Test [18] concerns Staphylococcus aureus. As to the kind of experiment: Antibacterial activity against Staphylococcus aureus ATCC 6538. Type of test: functional.
In test [19] the test system is Staphylococcus aureus. As to the kind of experiment: Antibacterial activity against Staphylococcus aureus ATCC 29213. Type of test: functional.
Test [20] deals with Staphylococcus aureus. Description: Antibacterial activity against Staphylococcus aureus NCTC 4163. The format is functional.
In test [21] the test system is LoVo. As to the kind of experiment: Resistance index, ratio of IC50 for human LoVo/DX cells to IC50 for human LoVo cells. Type of test: functional. An outline of the steps:
as §3

Test [22] concerns HL-60. As to the kind of experiment: Antiproliferative activity against human HL60 cells. The format is functional, cell-based. In short, it runs like this:
as §1

Test [23] in a line: Antiproliferative activity against human LoVo/DX cells. Type of test: functional, cell-based. An outline of the steps: as §1
Test [24] concerns Staphylococcus epidermidis. As to the kind of experiment: Antibacterial activity against methicillin-resistant Staphylococcus epidermidis 469/11. The format is functional. In short, it runs like this: as §2
The nature of test [25]: Antiproliferative activity against human HL60/Vinc cells. The format is functional, cell-based. In short, it runs like this: as §1
Test [26] relates to Staphylococcus epidermidis. Description: Antibacterial activity against methicillin-resistant Staphylococcus epidermidis 461/11. The format is functional. In short, it runs like this: as §2

Converted amounts (≈) assume the structure as drawn.

By IC50 is commonly meant the midpoint of a concentration-inhibition curve. Read a high IC50 as weaker potency. By MIC is commonly meant the smallest concentration in the dilution series that meets the test's criterion for growth inhibition.

As to `CC[C@@H](C(=O)[C@@H](C)[C@@H](O)[C@H](C)[C@@H]1O[C@@H]([C@@H](CC)C(=O)NCCS)CC[C@@H]1C)[C@H]1O[C@]2(C=C[C@@H](O)[C@]3(CC[C@@](C)([C@H]4CC[C@](O)(CC)[C@H](C)O4)O3)O2)[C@H](C)C[C@@H]1C`, the IC50 stood at 17.1 µM in the test on BALB/3T3; 26.5 µM with LoVo [11]; 3.1 µM in the test with HL-60 [22]; 28.5 µM in test [23]; 34 µM in [25]. Further, the MIC came out at 16 µg/mL (≈ 19.7 µM) with Staphylococcus aureus [1]; 64 µg/mL (≈ 79 µM) in test [2]; 32 µg/mL (≈ 39.5 µM) in [3]; 32 µg/mL (≈ 39.5 µM) in test [4]; 32 µg/mL (≈ 39.5 µM) in [7]; 32 µg/mL (≈ 39.5 µM) in test [8]. Moreover, the MIC turned out to be 32 µg/mL (≈ 39.5 µM) in test [9]; 32 µg/mL (≈ 39.5 µM) in test [12]; 32 µg/mL (≈ 39.5 µM) in test [13]; 64 µg/mL (≈ 79 µM) in test [14]; 32 µg/mL (≈ 39.5 µM) in test [17]; 16 µg/mL (≈ 19.7 µM) against Staphylococcus aureus [18]. For the same compound, the MIC came out at 32 µg/mL (≈ 39.5 µM) in the test on Staphylococcus aureus [19], 16 µg/mL (≈ 19.7 µM) against Staphylococcus aureus [20], 64 µg/mL (≈ 79 µM) in test [24] and 32 µg/mL (≈ 39.5 µM) in [26]. Also, the “Ratio IC50” value with HL-60 [5] is recorded as 10.99; with LoVo [6], 0.65; in [10] it was 0.6; in test [15], 0.5; with HL-60 [16] it was 5.53; in the test on LoVo [21], 1.07.
In the case of `CC[C@@H](C(=O)[C@@H](C)[C@@H](O)[C@H](C)[C@@H]1O[C@@H]([C@@H](CC)C(=O)NCCCCN)CC[C@@H]1C)[C@H]1O[C@]2(C=C[C@@H](O)[C@]3(CC[C@@](C)([C@H]4CC[C@](O)(CC)[C@H](C)O4)O3)O2)[C@H](C)C[C@@H]1C`, the IC50 in the test with BALB/3T3 came to 35.1 µM; in the test with LoVo [11], 21.9 µM; in the test with HL-60 [22] it was 3.7 µM; in test [23], 12.6 µM; in test [25] it was 23.1 µM. For the same compound, the MIC in the test with Staphylococcus aureus [1] worked out at 32 µg/mL (≈ 39 µM); in [2] it was 32 µg/mL (≈ 39 µM); in [3] it was 32 µg/mL (≈ 39 µM); in [4], 64 µg/mL (≈ 77.9 µM); in [7], 64 µg/mL (≈ 77.9 µM); in test [8] it was 64 µg/mL (≈ 77.9 µM). For the same compound, the MIC in test [9] was 64 µg/mL (≈ 77.9 µM); in [12] it was 32 µg/mL (≈ 39 µM); in test [13], 32 µg/mL (≈ 39 µM); in [14], 64 µg/mL (≈ 77.9 µM); in test [17], 32 µg/mL (≈ 39 µM); with Staphylococcus aureus [18], 32 µg/mL (≈ 39 µM). For the same compound, the MIC came out at 64 µg/mL (≈ 77.9 µM) with Staphylococcus aureus [19], 32 µg/mL (≈ 39 µM) against Staphylococcus aureus [20], 64 µg/mL (≈ 77.9 µM) in [24] and 64 µg/mL (≈ 77.9 µM) in test [26]. The “Ratio IC50” value in the test with HL-60 [5] is given as 6.22; with LoVo [6], 1.6; in test [10], 2.78; in [15], 1.52; with HL-60 [16], 9.47; in the test with LoVo [21] it was 0.58.
With `O=C(O)c1cn(C2CC2)c2cc(N3CCNCC3)c(F)cc2c1=O` [CIPROFLOXACIN], the minimal inhibitory concentration (MIC) in test [2] came to 16 µg/mL (≈ 48.3 µM); in [3], 0.125 µg/mL (≈ 0.377 µM); in [4] it was 2 µg/mL (≈ 6.04 µM); in [7] it was 0.125 µg/mL (≈ 0.377 µM); in test [8] it was 16 µg/mL (≈ 48.3 µM); in [9] it was 0.25 µg/mL (≈ 0.754 µM). In addition, the MIC was determined as 16 µg/mL (≈ 48.3 µM) in test [12]; 0.25 µg/mL (≈ 0.754 µM) in test [13]; 0.125 µg/mL (≈ 0.377 µM) in test [14]; 16 µg/mL (≈ 48.3 µM) in test [17]; 0.25 µg/mL (≈ 0.754 µM) against Staphylococcus aureus [18]; 0.5 µg/mL (≈ 1.51 µM) against Staphylococcus aureus [19]. The MIC with Staphylococcus aureus [20] is 0.25 µg/mL (≈ 0.754 µM); in [24], 8 µg/mL (≈ 24.1 µM); in [26], 0.25 µg/mL (≈ 0.754 µM).

The values above are taken from ChEMBL document CHEMBL3232897, “Synthesis, antiproliferative and antibacterial activity of new amides of salinomycin” (Bioorg Med Chem Lett, 2014).
